Source: ChEMBL document CHEMBL3108729, “Design, synthesis and anticonvulsant evaluation of N-(benzo[d]thiazol-2-ylcarbamoyl)-2-methyl-4-oxoquinazoline-3(4H)-carbothioamide derivatives: a hybrid pharmacophore approach” (Eur J Med Chem, 2013)
Active and inactive are the calls of the source. The calls are words filed in the database; no cut-off is given here.

How the values were obtained:
Mus musculus [1] = test: Anticonvulsant activity in albino mouse assessed as protection against maximal electroshock-induced seizures at 300 mg/kg, ip measured after 0.5 hrs; format: functional, organism-based; parameters: dose 300 mg/kg
Mus musculus [2] = test: Anticonvulsant activity in albino mouse assessed as protection against maximal electroshock-induced seizures at 300 mg/kg, ip measured after 4 hrs; format: functional, organism-based; parameters: dose 300 mg/kg
Mus musculus [3] = test: Neurotoxicity in ip dosed albino mouse after 0.5 hrs by rotorod test; format: toxicity, organism-based; details: in vivo
In short: (§1)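 Swiss mice, four per dose, received 30, 100 or 300 mg/kg i.p. and were placed on a rotorod at 0.5 and 4 h. Neurotoxicity meant failure to keep balance for 1 min. The value reported is the minimum dose affecting half or more of the mice.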

Mus musculus [4] = test: Anticonvulsant activity in ip dosed albino mouse assessed as protection against maximal electroshock-induced seizures after 0.5 hrs; format: functional; details: read-out: MED
Mus musculus [5] = test: Neurotoxicity in albino mouse at 300 mg/kg, ip after 4 hrs by rotorod test; format: toxicity, organism-based; parameters: dose 300 mg/kg, route intraperitoneal; details: in vivo; in short: as §1
Mus musculus [6] = test: Anticonvulsant activity in ip dosed albino mouse assessed as protection against maximal electroshock-induced seizures after 4 hrs; format: functional; details: read-out: MED
Mus musculus [7] = test: Neurotoxicity in ip dosed albino mouse after 4 hrs by rotorod test; format: toxicity, organism-based; details: in vivo; in short: as §1
Rattus norvegicus [8] = test: Anticonvulsant activity in po dosed albino rat assessed as protection against pentylenetetrazole-induced seizure after 2 hrs; format: functional
Rattus norvegicus [9] = test: Anticonvulsant activity in po dosed albino rat assessed as protection against maximal electroshock-induced seizures after 2 hrs; format: functional
Rattus norvegicus [10] = test: Hepatotoxicity in albino rat assessed as change in SGPT level at 25 mg/kg, po for 14 days (reference value: 46.1+/-5.25 units/ml); format: toxicity, organism-based; parameters: dose 25 mg/kg, route oral; details: in vivo, 336 h
in vivo = details: albino, rat
Rattus norvegicus [11] = test: Hepatotoxicity in albino rat assessed as change in SGOT level at 25 mg/kg, po for 14 days (reference value: 74.2+/-5.95 units/ml); format: toxicity, organism-based; parameters: dose 25 mg/kg, route oral; details: in vivo, 336 h
[12] = Neurotoxicity in po dosed albino rat after 2 hrs; format: toxicity, organism-based; details: in vivo
In short: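 Rats on oral fixed-dose testing (30 or 50 mg/kg) were scored for motor impairment in parallel with seizure testing, at five time points from one quarter hour to 4 h. The rotorod end point was failure to keep equilibrium for 1 min.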

[13] = Neurotoxicity in po dosed albino rat after 0.5 hrs; format: toxicity, organism-based; details: in vivo
Rattus norvegicus [14] = test: Hepatotoxicity in albino rat assessed as change in SGPT level at 30 mg/kg, po for 14 days (reference value: 46.1+/-5.25 units/ml); format: toxicity, organism-based; parameters: dose 30 mg/kg, route oral; details: in vivo, 336 h
[15] = Protective index, ratio of TD50 for neurotoxicity to ED50 for protection against pentylenetetrazole-induced seizure in albino rat after 0.5 hrs; format: toxicity, organism-based; details: in vivo, read-out: Ratio TD50/ED50
In short: (§2)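 Rats received oral doses in groups of eight at the time of peak effect, with at least three points in the 10–90% range for seizure protection or minimal neurotoxicity. ED50, TD50 and 95% confidence intervals were computed by regression, and PI was calculated as TD50/ED50.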

[16] = Protective index, ratio of TD50 for neurotoxicity to ED50 for protection against maximal electroshock-induced seizure in albino rat after 0.5 hrs; format: toxicity, organism-based; details: in vivo, read-out: Ratio TD50/ED50; in short: as §2
Mus musculus [17] = test: Anticonvulsant activity in ip dosed albino mouse assessed as protection against AMPA-induced clonic phase of seizures after 30 mins; format: functional; details: 0.5 h
In short: (§3)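 Mice were dosed i.p. over 10–100 µmol/kg. After 30 min, AMPA was injected i.c.v. into a lateral ventricle under ether anaesthesia, at 9.7 nmol for clonus or 11.7 nmol for forelimb tonic extension. Mice were observed singly for 30 min. ED50 values with 95% confidence limits were derived from dose–response data.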

Rattus norvegicus [18] = test: Hepatotoxicity in albino rat assessed as change in SGOT level at 30 mg/kg, po for 14 days (reference value: 74.2+/-5.95 units/ml); format: toxicity, organism-based; parameters: dose 30 mg/kg, route oral; details: in vivo, 336 h
Mus musculus [19] = test: Anticonvulsant activity in ip dosed albino mouse assessed as protection against AMPA-induced tonic phase of seizures after 30 mins; format: functional; details: 0.5 h; in short: as §3
Rattus norvegicus [20] = test: Anticonvulsant activity in po dosed albino rat assessed as protection against pentylenetetrazole-induced seizure after 0.5 hrs; format: functional
Rattus norvegicus [21] = test: Anticonvulsant activity in Wistar rat assessed as inhibition of GABA-induced seizures measuring minimum GABA level per 100 mg whole brain required for 50 % inhibition at 30 mg/kg, po for 7 days (reference value: 51.5 +/- 2.60 ug/100 mg brain); format: functional
In short: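 Adult Wistar rats in groups of six were dosed orally at 30 mg/kg for 7 days. Whole-brain GABA was then measured enzymatically in ethanol extracts as µg/100 mg tissue. Values are mean ± SEM of six rats versus control (Student's t test).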

Rattus norvegicus [22] = test: Anticonvulsant activity in po dosed albino rat assessed as protection against maximal electroshock-induced seizures after 0.5 hrs; format: functional
Rattus norvegicus [23] = test: Anticonvulsant activity in Wistar rat assessed as inhibition of GABA-induced seizures measuring minimum GABA level per 100 mg whole brain required for 50 % inhibition at 100 mg/kg, ip as single dose measured after 2 hrs (reference value: 46.4 +/- 5.50 ug/100 mg brain); format: functional; details: route intraperitoneal
Mus musculus [24] = test: Neurotoxicity in albino mouse at 300 mg/kg, ip after 0.5 hrs by rotorod test; format: toxicity, organism-based; parameters: dose 300 mg/kg, route intraperitoneal; details: in vivo
In short: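 Swiss mice (25–30 g), four per dose, got 30, 100 or 300 mg/kg i.p. and were checked on the rotorod at 0.5 and 4 h. Motor impairment meant failure to keep equilibrium on the rod for 1 min. The value is the minimum dose at which half or more of the mice were impaired.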

Structure (SMILES) | Activity (Mus musculus [1]) | Activity (Mus musculus [2]) | MTC (Mus musculus [3]) | minimal effective dose (Mus musculus [4]) | Activity (Mus musculus [5]) | minimal effective dose (Mus musculus [6]) | also measured
Cc1ccc2nc(NC(=O)NC(=S)n3c(C)nc4cc(F)ccc4c3=O)sc2c1 | inactive | inactive |  |  |  |  | 
Cc1ccc2nc(NC(=O)NC(=S)n3c(C)nc4ccccc4c3=O)sc2c1 |  | inactive | 300 mg/kg | 300 mg/kg | Non-toxic |  | 
Cc1nc2cc(Cl)ccc2c(=O)n1C(=S)NC(=O)Nc1nc2ccc(OC(F)(F)F)cc2s1 |  |  | 300 mg/kg | 100 mg/kg | Non-toxic | 100 mg/kg | 
COc1ccc2nc(NC(=O)NC(=S)n3c(C)nc4cc(Cl)ccc4c3=O)sc2c1 | inactive | inactive |  |  |  |  | 
Cc1nc2cc(Cl)ccc2c(=O)n1C(=S)NC(=O)Nc1nc2cc(Cl)ccc2s1 |  | inactive |  | 300 mg/kg |  |  | 
Cc1nc2cc(F)ccc2c(=O)n1C(=S)NC(=O)Nc1nc2cc(Cl)ccc2s1 |  | inactive | 100 mg/kg | 300 mg/kg |  |  | MTC (Mus musculus [7]): 300 mg/kg
Cc1nc2cc(Cl)ccc2c(=O)n1C(=S)NC(=O)Nc1nc2ccc(O)cc2s1 | inactive | inactive |  |  |  |  | 
Cc1nc2ccccc2c(=O)n1C(=S)NC(=O)Nc1nc2cc(Cl)ccc2s1 |  |  | 100 mg/kg | 100 mg/kg | Non-toxic | 300 mg/kg | 
COc1ccc2nc(NC(=O)NC(=S)n3c(C)nc4ccccc4c3=O)sc2c1 | inactive | inactive |  |  |  |  | 
Cc1nc2ccccc2c(=O)n1C(=S)NC(=O)Nc1nc2ccc(O)cc2s1 | inactive | inactive |  |  |  |  | 
O=C1NC(=O)C(c2ccccc2)(c2ccccc2)N1 [PHENYTOIN] |  |  | 100 mg/kg | 30 mg/kg |  | 30 mg/kg | ED50 (Rattus norvegicus [8]): > 3540 µmol/kg; MTC (Mus musculus [7]): 100 mg/kg; ED50 (Rattus norvegicus [9]): 92 µmol/kg; Activity (Rattus norvegicus [10]): 52.6 U/ml; selectivity ratio at 2 h (in vivo): > 22; Activity (Rattus norvegicus [11]): 84.1 U/ml; TD50 at 2 h [12]: > 1980 µmol/kg
Cc1nc2cc(Cl)ccc2c(=O)n1C(=S)NC(=O)Nc1nc2c(Br)cccc2s1 | inactive | inactive |  |  |  |  | 
Cc1nc2cc(F)ccc2c(=O)n1C(=S)NC(=O)Nc1nc2ccc(OC(F)(F)F)cc2s1 | inactive |  | 100 mg/kg |  |  | 300 mg/kg | MTC (Mus musculus [7]): 300 mg/kg
Cc1nc2ccccc2c(=O)n1C(=S)NC(=O)Nc1nc2ccc(OC(F)(F)F)cc2s1 |  |  | 300 mg/kg | 30 mg/kg | Non-toxic | 30 mg/kg | TD50 at 0.5 h [13]: > 2150 µmol/kg; Activity (Rattus norvegicus [14]): 44.7 U/ml; selectivity ratio at 0.5 h [15]: > 4.2; selectivity ratio at 0.5 h [16]: > 26; ED50 (Mus musculus [17]): 37.9 µmol/kg; Activity (Rattus norvegicus [18]): 72.4 U/ml; ED50 (Mus musculus [19]): 28.5 µmol/kg; ED50 (Rattus norvegicus [20]): 510 µmol/kg; GABA level (Rattus norvegicus [21]): 68.2 µg/100 mg brain; ED50 (Rattus norvegicus [22]): 82.5 µmol/kg; GABA level (Rattus norvegicus [23]): 75.5 µg/100 mg brain
Cc1nc2cc(F)ccc2c(=O)n1C(=S)NC(=O)Nc1nc2ccc(Br)cc2s1 |  | inactive | 300 mg/kg | 300 mg/kg | Non-toxic |  | 
Cc1nc2cc(Cl)ccc2c(=O)n1C(=S)NC(=O)Nc1nc2c(Cl)cccc2s1 |  | inactive |  | 300 mg/kg |  |  | Activity (Mus musculus [24]): Non-toxic; MTC (Mus musculus [7]): 300 mg/kg
